# TCR CD3 inh = blocks the human TCR-CD3 interaction; TAMRA-labeled TCR probe fluorescence, biochemical; inhibition, % at 9.4 µM; 360,000 compounds, 0.37% hits; AID 651800; in the data active = inhibition above about 19%;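 note: recombinant mutant TCR 2C K166C tagged with TAMRA read by polarization; 0% = receptor in buffer alone and 100% = receptor with positive control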
# SIAE inh = human SIAE inhibition, primary screen; Q9HAT2; SIAE FP-Rh probe binding, fluorescence polarization; inhibition, % at 9.66 µM; 370,000 compounds, 0.69% hits;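 active = inhibition above a cutoff: mean of compounds within the control limits plus 3 SD of those, cut at about 17% in these data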;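 note: 0% = plate median of compound wells and 100% = probe without SIAE protein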
# HTRA1 inhibitor = HTRA1 (human) protease inhibition. Q92743. recombinant HTRA1, FP-rhodamine activity-based probe, fluorescence polarization. inhibition, % at 5.96 µM. 340,000 compounds, 0.5% hits. AID 504803; in the data active = inhibition above about 36%;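 note: 0% = enzyme with DMSO and 100% = wells lacking enzyme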
# Fam108B counter = blocks mouse Fam108B hydrolase in RBBP9 counter-screen. AID 1947. recombinant Fam108B, FP-Rh probe fluorescence polarization. 300,000 compounds, 0.33% hits. inhibition, % at 9.51 µM;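 active = inhibition above the screen mean inhibition plus 3 SD, computed separately per campaign, cut at about 18% in these data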;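 note: inhibitors lower polarization as less probe binds the enzyme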
# ABHD4 inh = inhibitors of mouse ABHD4; Q8VD66; purified mABHD4, FP-Rh probe fluorescence polarization; inhibition, % at 8.92 µM; 370,000 compounds, 0.54% hits;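 active = inhibition exceeding the mean over every tested compound plus 3 SD, cut at about 30% in these data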;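 note: 0% = plate median of compound wells and 100% = S159A mutant with DMSO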
# Target sequence (Q8VD66 whole entry, looked up): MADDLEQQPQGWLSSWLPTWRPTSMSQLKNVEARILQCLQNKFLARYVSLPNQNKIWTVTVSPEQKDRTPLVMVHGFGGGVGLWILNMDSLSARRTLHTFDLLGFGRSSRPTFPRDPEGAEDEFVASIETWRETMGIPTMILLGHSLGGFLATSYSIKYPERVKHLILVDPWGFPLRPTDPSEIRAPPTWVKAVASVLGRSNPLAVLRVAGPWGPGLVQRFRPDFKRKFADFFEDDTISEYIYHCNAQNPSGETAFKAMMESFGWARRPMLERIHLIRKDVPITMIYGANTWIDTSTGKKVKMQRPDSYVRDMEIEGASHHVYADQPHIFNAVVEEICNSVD
#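 Test system: mABHD4 protein | Buffer or medium: HEPES pH 7.0 buffer, 150 mM NaCl, 0.01% Pluronic F-127 | Probe or stimulus: FP-Rh fluorescent activity-based probe, added after compound pre-incubation | Timing: Pre-incubation 45 min, probe exposure 60 min, at 25 °C | Technique: Fluorescence polarization, excitation 525 nm, emission 598 nm, BODIPY TMR filters | Repeats: Single well per compound (singlicate)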
# PME-1 primary = PME-1 (human) inhibition; 320,000 compounds, 0.53% hits; recombinant PME-1, FP-Rh probe fluorescence polarization; inhibition, % at 5.9 µM; AID 2130; Q9Y570;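 active = inhibition above the campaign mean of all compounds plus 3 SD, cut at about 26% in these data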;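 note: competitive labeling of PME-1 active site by serine hydrolase directed probe; 0% = PME-1 with DMSO and 100% = wells lacking PME-1 enzyme; inhibitors block probe labeling so polarization falls and inhibition rises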
# mABHD4 conf = confirmation of mouse ABHD4 inhibitors; shares compounds with ABHD4 inh; purified mABHD4, FP-Rh probe fluorescence polarization; AID 720658; 1,800 compounds, 55% hits; inhibition, % at 8.92 µM;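 active = mean inhibition across replicates above the hit cutoff set in the primary screen, cut at about 30% in these data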;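 note: 0% = wild-type ABHD4 with DMSO and 100% = catalytically dead S159A mutant with DMSO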
# The depositor's hits bear a star; x = not tested or not shown; ! = not active in a repeat. Shown are actives, neighbours in structure and some others; about 1.8% of the full set was active somewhere.
SMILES,TCR CD3 inh,SIAE inh,HTRA1 inhibitor,Fam108B counter,ABHD4 inh,PME-1 primary,mABHD4 conf
Cc1cc2nc(CCN(C(=S)NCC(C)C)C3CCCC3)[nH]c2cc1C,-6.7,-3.9,-42.3,1.1,42.3*,5.7,48.2*
NS(=O)(=O)c1ccc(-c2ccc(/C=C3\NC(=S)NC3=O)o2)cc1,6.6,8.9,10.9,2.3,38.7*,-3.5,19.8
O=C(Nc1ccccc1)OCCN1CCCC12CCC(c1ccccc1)CC2 (configuration not stated),x,-6.0,x,x,-0.8,x,x
O=C(CCc1ccccc1)N[C@H]1[C@@H](OC(=O)c2ccc([N+](=O)[O-])cc2)CCC[C@]12C(=O)N(Cc1ccccc1)c1ccccc12,x,2.6,x,x,-1.9,x,x
C[C@@H]1COc2cc(N3CCCCC3)ccc2S(=O)(=O)N1,1.8,0.0,x,x,2.0,x,x
O=C(CSc1ccc(-c2ccco2)nn1)c1cccc([N+](=O)[O-])c1,16.0,11.3,17.9,9.2,30.9*,5.7,-0.3
Cc1ccc(C(=O)NC(=S)N(C)C2CCCCC2)cc1,4.3,1.2,2.6,8.3,-1.3,-0.8,x
O=C1NN(c2ccccc2)C(=O)/C1=C\c1ccc2c(c1)OCO2,3.4,5.3,2.6,2.2,9.8,0.0,x
Cc1ccn2c(NCc3ccccc3)c(-c3cccc(SC4CCCCC4)c3)nc2c1,-0.3,14.2,4.0,x,30.1*,x,30.9*!
COc1ccc(Cl)cc1NC(=O)NNC(=O)c1ccccn1,-17.4,3.3,1.9,x,39.7*,x,29.2
CC1OC2CC(=O)OC2C2=C1C(=O)c1c(O)cccc1C2=O (configuration not stated),8.2,12.7,x,x,38.0*,x,34.8*
O=C(O)c1ccc(N/N=C/c2ccc(-c3ccccc3Cl)o2)cc1,0.1,14.1,-1.8,7.8,40.4*,12.1,46.5*
CCc1cc2c(nc1CC)CCCN2S(=O)(=O)c1ccccc1,-1.9,1.9,x,x,8.1,x,x
Cc1ccccc1NC(=O)Cc1nc(COC(=O)CCc2ccccc2)cs1,4.0,-3.1,-6.2,x,52.6*,0.3,48.2*
Cc1ccccc1OCc1nc2ccccc2c(=O)n1/N=C/c1c[nH]c2ccccc12,-0.2,6.5,-4.4,-7.6,-4.9,-23.0,x
OC(c1ccccc1)(c1ccccc1)C1CCN(CCCOc2ccc(OC(F)(F)F)cc2)CC1,x,-5.2,x,x,12.6,x,x
CCCCCCCCN1C(=O)[C@@H](CC(=O)N2CCN(C(=O)OCC)CC2)C[C@@]2(C(=O)OC)C1=C[C@H](COCc1ccccc1)O[C@@H]2C,x,3.2,x,x,4.0,x,x
O=C(N1CCc2ccccc2C1)n1cc(C(O)(c2ccccc2)c2ccccc2)nn1,x,-10.4,x,x,85.9*,x,69.0*
COC(=O)[C@]12C[C@H](CC(=O)NCCCCc3ccccc3)C(=O)N(CCc3ccc(OC)c(OC)c3)C1=C[C@H](COCc1ccccc1)O[C@@H]2C,x,-1.9,x,x,-5.6,x,x
CO[C@H]1C=CO[C@@]2(C)Oc3c(C)c(O)c4c(O)c(c(C=NN5CCN(C)CC5)c(O)c4c3C2=O)NC(=O)C(C)=CC=C[C@H](C)[C@H](O)[C@@H](C)[C@@H](O)[C@@H](C)[C@H](OC(C)=O)[C@@H]1C,-6.0,9.6,34.2,5.3,33.0*,0.9,10.4
CCOC(=O)C1=C(C)NC2=C(C(=O)c3ccccc32)C1c1ccc(O)cc1 (configuration not stated),-8.2,5.2,22.3,7.2,42.5*,13.3,49.1*
C[n+]1c2cc(N)ccc2cc2ccc(N)cc21,13.4,25.2*!,32.8,x,30.4*!,x,42.5*
CCCCNc1c(-c2ccc(SC3CCCCC3)cc2)nc2ccccn12,0.3,17.0,-17.3,6.9,43.8*,7.2,14.0
CCCCNC(=O)C[C@H]1C[C@@]2(C(=O)OC)C(=C[C@H](C(C)C)O[C@@H]2C2CC2)N(Cc2cccc3ccccc23)C1=O,x,1.7,x,x,-8.1,x,x
Cc1ccc(NC(=O)C2CCN(C(=O)c3ccccc3C)CC2)cc1,-4.6,1.5,5.5,0.2,8.0,-3.0,x
CCCCNc1c(-c2ccc(SC(C)CC)cc2)nc2ccccn12 (configuration not stated),3.9,11.0,-0.7,5.5,40.5*,15.3,69.2*
COc1ccc(C(=O)Nc2cc3c(cc2C(=O)O)OCCCO3)c(OC)c1,4.7,-29.9,-16.0,1.6,34.9*,10.4,55.0*
CC(=O)Nc1cccc(/C(C)=N/Nc2ccc(S(=O)(=O)Nc3ccccc3C(=O)O)cc2[N+](=O)[O-])c1,4.6,7.0,6.5,x,42.4*,x,63.0*
CCc1cc(C(=O)N=Nc2c(O)[nH]c3ccc([N+](=O)[O-])cc23)c2ccccc2n1,7.7,1.7,6.6,9.2,40.4*,-1.0,41.4*

# Assay outcomes: PubChem BioAssay, The Scripps Research Institute Molecular Screening Center
